From ChEMBL document CHEMBL1128281 (J Med Chem, 1995)

Experiments:
Rattus norvegicus = organism: Rattus norvegicus; assay: Ability to block apomorphine-induced stereotypy in rats.; assay type: functional
How it was run: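 Male Wistar rats (150–250 g), 6–10 per dose group, given distilled water or test drug ip; apomorphine 1.5 mg/kg sc 50 min later. Rats were placed singly in cages and scored 10 min afterwards for continuous stereotyped licking or sniffing. Inhibition was the number of animals protected versus controls. ED50 was obtained by probit analysis.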

[1] = molecular target: Serotonin 2 (5-HT2) receptor (Rattus norvegicus, UniProt P30994+P08909+P14842); assay: Affinity for 5-hydroxytryptamine 2 receptor binding sites by its ability to displace [3H]spiperone from rat frontal cortex.
Mus musculus = organism: Mus musculus; assay: Ability to inhibit apomorphine-induced climbing behavior in mice.; assay type: functional
How it was run: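 Male CD-1 mice (18–30 g) were adapted for 1 h in wire-mesh cages, 8 per dose group. Distilled water or drug was given ip 30 or 60 min before apomorphine 1.5 mg/kg sc.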

| IC50 [1] | SMILES | ED50 (Rattus norvegicus) | ED50 (Mus musculus) |
| --- | --- | --- | --- |
| 3.8 nM | CCOc1cc(C(C)=O)ccc1OCCCN1CCC(c2noc3cc(F)ccc23)CC1 | 14.5 mg/kg | 0.56 mg/kg |
| 0.7 nM | COc1cc(/C(C)=N\O)ccc1OCCCN1CCC(c2noc3cc(F)ccc23)CC1 | > 80 mg/kg | 1.1 mg/kg |
| 8.5 nM | COc1cc(C(C)=O)ccc1OCCCCN1CCC(c2noc3cc(F)ccc23)CC1 | 7.5 mg/kg | 0.68 mg/kg |
|  | CC(=O)c1ccc(OCCCN2CCC(c3noc4cc(F)ccc34)CC2)c(C)c1 | 31.4 mg/kg | 0.25 mg/kg |
| 45 nM | COc1cc(C(C)=O)ccc1OCCN1CCC(c2noc3cc(Cl)ccc23)CC1 |  | > 20 mg/kg |
| 89 nM | CCCCC(=O)c1ccc(OCCCN2CCC(c3noc4cc(F)ccc34)CC2)c(OC)c1 | 16.9 mg/kg | 0.78 mg/kg |
| 49 nM | COc1cc(Br)ccc1OCCCN1CCC(c2noc3cc(F)ccc23)CC1 | 15.3 mg/kg | 1.6 mg/kg |
| 153 nM | CC(=O)c1cc(C)ccc1OCCCN1CCC(c2noc3cc(F)ccc23)CC1 | 25.1 mg/kg | 5.6 mg/kg |
| 45 nM | COc1cc(C#N)ccc1OCCCN1CCC(c2noc3cc(F)ccc23)CC1 | 15.7 mg/kg | 1 mg/kg |
| 34 nM | COc1cc(C(C)=O)ccc1OCCCCN1CCC(c2noc3ccccc23)CC1 | 17 mg/kg | 1.6 mg/kg |
| 20 nM | CC(=O)Nc1cc(C(C)=O)ccc1OCCCN1CCC(c2noc3cc(F)ccc23)CC1 | 21.1 mg/kg | 0.049 mg/kg |
| 17 nM | CNc1ccccc1OCCCN1CCC(c2noc3cc(F)ccc23)CC1 | 22.3 mg/kg | 0.81 mg/kg |
| 5.2 nM | COc1cc(C(=O)N(C)C)ccc1OCCCN1CCC(c2noc3cc(F)ccc23)CC1 | 26.7 mg/kg | 0.72 mg/kg |
| 23 nM | COc1cc(OCCCN2CCC(c3noc4cc(F)ccc34)CC2)ccc1C(C)=O | 8.2 mg/kg | 0.28 mg/kg |
| 0.9 nM | COc1cc(C(N)=O)ccc1OCCCN1CCC(c2noc3cc(F)ccc23)CC1 | 22.7 mg/kg | 1.6 mg/kg |
| 4.9 nM | COc1cc(C(C)=O)ccc1OCCCN1CCC(c2noc3cc(Cl)ccc23)CC1 | > 80 mg/kg | 3.3 mg/kg |
| 91 nM | CC(=O)c1ccc2c(c1)OCC(CCN1CCC(c3noc4cc(F)ccc34)CC1)O2 (stereo unspecified) | > 80 mg/kg | 13.7 mg/kg |
| 2 nM | COc1ccc(N)cc1OCCCN1CCC(c2noc3cc(F)ccc23)CC1 | 13 mg/kg | 0.16 mg/kg |
| 20 nM | COc1cc(/C(C)=N\N)ccc1OCCCN1CCC(c2noc3cc(F)ccc23)CC1 | 17.4 mg/kg | 0.64 mg/kg |
| 241 nM | COc1cc(C(=O)c2ccccc2)ccc1OCCCN1CCC(c2noc3cc(F)ccc23)CC1 | > 80 mg/kg | 18.1 mg/kg |
| 16 nM | CCc1ccc(OCCCN2CCC(c3noc4cc(F)ccc34)CC2)c(OC)c1 | 9.5 mg/kg | 0.18 mg/kg |
| 11 nM | CCC(=O)c1ccc(OCCCN2CCC(c3noc4cc(F)ccc34)CC2)c(OC)c1 | > 20 mg/kg | 0.77 mg/kg |
| 5.5 nM | CC(=O)c1ccc(OCCCN2CCC(c3noc4cc(F)ccc34)CC2)cc1 | 5.7 mg/kg | 0.84 mg/kg |
| 2.9 nM | CC(=O)c1ccc(OCCCN2CCC(c3noc4cc(F)ccc34)CC2)c(O)c1 | 0.7 mg/kg | 0.054 mg/kg |

| IC50 [1] | SMILES | ED50 (Rattus norvegicus) | ED50 (Mus musculus) |
| --- | --- | --- | --- |
|  | Nc1ccccc1OCCCN1CCC(c2noc3cc(F)ccc23)CC1 | 5.5 mg/kg | 0.42 mg/kg |
| < 10 nM | COc1cc2c(cc1OCCCN1CCC(c3noc4cc(F)ccc34)CC1)CCCC2=O | 25 mg/kg | 2.3 mg/kg |
| 170 nM | CSc1cc(C(C)=O)ccc1OCCCN1CCC(c2noc3cc(F)ccc23)CC1 |  | 20 mg/kg |
| 42 nM | CNc1cc(C(C)=O)ccc1OCCCN1CCC(c2noc3cc(F)ccc23)CC1 | 47.6 mg/kg | 0.15 mg/kg |
| 67 nM | COc1cc(C(C)=O)ccc1OCCN1CCC(c2noc3cc(F)ccc23)CC1 | > 80 mg/kg | 5.3 mg/kg |
| 41 nM | COc1cc(C(C)=O)ccc1SCCCN1CCC(c2noc3cc(F)ccc23)CC1 | 13.6 mg/kg | 2 mg/kg |
| 3.2 nM | COc1cc2cc[nH]c2cc1OCCCN1CCC(c2noc3cc(F)ccc23)CC1 | 8.6 mg/kg | 2.7 mg/kg |
| 143 nM | COc1cc(C(C)=O)ccc1OCCCCN1CCC(c2noc3cc(Cl)ccc23)CC1 | 9.7 mg/kg | 2.4 mg/kg |
| 22 nM | COc1cc(C(C)O)ccc1OCCCN1CCC(c2noc3cc(F)ccc23)CC1 (stereo unspecified) | 22.7 mg/kg | 0.12 mg/kg |
| 38 nM | COc1cc(C(=O)C(F)(F)F)ccc1OCCCN1CCC(c2noc3cc(F)ccc23)CC1 | > 20 mg/kg | 2.2 mg/kg |
| 16 nM | CC(=O)c1ccc(OCCCN2CCC(c3noc4cc(F)ccc34)CC2)c(N(C)C)c1 | 4.3 mg/kg | 0.15 mg/kg |
| 18 nM | COc1cc(C(C)=O)ccc1NCCCN1CCC(c2noc3cc(F)ccc23)CC1 | 9.3 mg/kg | 0.26 mg/kg |
| 36 nM | CC(=O)c1ccc(OCCCN2CCC(c3noc4cc(F)ccc34)CC2)cc1C | 52.3 mg/kg | 1.2 mg/kg |
| 122 nM | COc1cc(C(C)=O)ccc1OCCCN1CCC(c2noc3ccc(F)cc23)CC1 | > 80 mg/kg | 5.2 mg/kg |
| 26 nM | COc1cc(C(C)=O)ccc1OCCN1CCC(c2noc3ccccc23)CC1 |  | 7.4 mg/kg |
| 20 nM | C=C(C)c1ccc(OCCCN2CCC(c3noc4cc(F)ccc34)CC2)c(OC)c1 | 25 mg/kg | 0.55 mg/kg |
| 33 nM | Fc1ccc2c(C3CCN(CCCOc4ccccc4)CC3)noc2c1 | 7.1 mg/kg | 0.62 mg/kg |
| 5.2 nM | COc1ccccc1OCCCN1CCC(c2noc3cc(F)ccc23)CC1 | 9.7 mg/kg | 0.48 mg/kg |
| 63 nM | CC(=O)c1cccc(OCCCN2CCC(c3noc4cc(F)ccc34)CC2)c1 | 6.4 mg/kg | 0.39 mg/kg |
| < 10 nM | COc1cc(C(C)=O)cc(OC)c1OCCCN1CCC(c2noc3cc(F)ccc23)CC1 | 13.6 mg/kg | 0.72 mg/kg |
| 53 nM | CC(O)c1ccc(OCCCN2CCC(c3noc4cc(F)ccc34)CC2)c(O)c1 (stereo unspecified) | 3.6 mg/kg | 0.058 mg/kg |
| 3.8 nM | COc1ccc(NC(C)=O)cc1OCCCN1CCC(c2noc3cc(F)ccc23)CC1 | 30.1 mg/kg | 0.6 mg/kg |
| 3.5 nM | COc1cc(C(C)=O)ccc1OCCCN1CCC(c2noc3ccccc23)CC1 | 20.8 mg/kg | 0.67 mg/kg |
